# Measurements: ChEMBL document CHEMBL4680231, “A glutathione-responsive photosensitizer with fluorescence resonance energy transfer characteristics for imaging-guided targeting photodynamic therapy” (Eur J Med Chem, 2020)
# The source made the active and inactive calls. The calls are words filed in the database; no cut-off is given here.
# Key:
# [1] = Prodrug activation in mouse H22 cells assessed as increase in fluorescence at 10 uM after 8 hrs in presence of GSH by flow cytometric analysis; format: cell-based; settings: h22, 8 h
# Outline: (§1)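 Cells (10^5 per confocal dish) were seeded in DMEM overnight at 37 °C, 5% CO2. They were pretreated with 5 mM GSH in DMEM, or medium alone, for 2 h, then washed. Compound at 10 μM was added for 8 h. Intracellular fluorescence was read by confocal microscopy (excitation 633 nm) or by flow cytometry under the same conditions.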
# A549 [2] = test: Induction of ROS generation in human A549 cells at 10 uM incubated for 12 hrs irradiated with 20 mW cm^-2 light in presence of vitamin C by DCFH-DA staining based confocal laser scanning microscopic method; format: functional, cell-based
# Outline: (§2)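 Cells were seeded in confocal dishes overnight. Pretreatment was GSH 5 mM in DMEM for 2 h, or vitamin C 100 μM for 1 h, before compound at 10 μM for 12 h. DCFH-DA was added for 1 h, then 5 PBS washes and transfer to serum-free, phenol red-free DMEM. Cells were irradiated at 670 nm, 20 mW·cm⁻², for 3 min. Confocal imaging used λex 488 nm for DCF and 633 nm for the photosensitizer.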
# [3] = Drug uptake in Kunming mouse implanted with H22 cells at 2 mg/kg, iv and measured up to 24 hrs by FMT assay; format: ADME, organism-based; settings: in vivo
# Outline: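 Mice carried subcutaneous back tumours from H22 cells (10^7 cells/mL, 100 μL), used at about 50 mm³. They received a single tail-vein injection of 2 mg/kg (200 μL), with saline as control, 3 mice per group. Whole-body fluorescence molecular tomography was taken at 0, 2, 6, 12 and 24 h. At 24 h, tumour, heart, liver, spleen, lung and kidney were imaged ex vivo.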
# [4] = Prodrug activation in DMF at 10 uM incubated for 720 mins in presence of 2 uM GSH by fluorescence spectroscopic analysis; settings: 12 h
# H22 [5] = test: Photodynamic antitumor activity against mouse H22 cells implanted in Kunming mouse assessed as increase in apoptotic cells in tumour at 2 mg/kg, iv administered at […] post-implantation followed by irradiated with 100 mW/cm2 […] and measured up to 15 days by H and E staining based microscopic method; format: functional, organism-based; settings: time 15.0 day
# Outline: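 Mice carried subcutaneous H22 tumours of about 50 mm³ and were randomised into 5 groups of 5. They received saline or compound at 2 mg/kg (100 μL) i.v. on days 1, 4 and 7. Light groups were irradiated at 670 nm, 100 mW/cm², 12 h after each dose. Tumour volume and body weight were recorded daily for 15 days. Tumours were then excised and weighed, fixed in 4% paraformaldehyde, paraffin-embedded and H&E stained. Apoptotic and necrotic areas were scored microscopically.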
# [6] = Prodrug activation in HELF cells assessed as increase in fluorescence at 10 uM after 8 hrs by confocal laser scanning microscopic method; format: cell-based; settings: human, primary lung fibroblast; outline: as §1
# H22 [7] = test: Induction of ROS generation in mouse H22 cells at 10 uM incubated for 12 hrs irradiated with 20 mW cm^-2 light in presence of vitamin C by DCFH-DA staining based confocal laser scanning microscopic method; format: functional, cell-based; outline: as §2
# [8] = Prodrug activation in human A549 cells assessed as increase in fluorescence at 10 uM after 8 hrs in presence of GSH by flow cytometric analysis; format: cell-based; settings: a549, 8 h; outline: as §1
# [9] = Prodrug activation in HELF cells assessed as increase in fluorescence at 10 uM after 8 hrs by flow cytometric analysis; format: cell-based; settings: human, primary lung fibroblast; outline: as §1
# [10] = Photoactivity of compound in PBS with 0.05% Tween 80 assessed as singlet oxygen generation at 10 uM irradiated with 20 mW cm^-2 light in presence on GSH by DMA based fluorescence assay
# HeLa [11] = test: Cytotoxicity against human HeLa cells assessed as reduction cell viability preincubated for 24 hrs in dark condition followed by irradiated with 20 mW cm^-2 light by MTT assay; format: functional, cell-based
# Outline: (§3)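 MTT assay. About 6000 cells per well were seeded and left overnight at 37 °C, 5% CO2. Compound was added at a range of concentrations in DMEM (1% DMSO, 0.05% Tween 80) for 24 h in the dark, then the medium was replaced. Irradiated wells received a 670 nm LED at 20 mW·cm⁻² for 2 min (2.4 J·cm⁻²); dark wells were not irradiated. Cells were incubated overnight, then MTT for 4 h, DMSO added, OD read at 490 nm. Three independent experiments, each in sextuplicate. IC50 is the concentration killing 50% of cells.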
# H22 [12] = test: Cytotoxicity against mouse H22 cells assessed as reduction cell viability preincubated for 24 hrs in dark condition followed by irradiated with 20 mW cm^-2 light by MTT assay; format: functional, cell-based; outline: as §3
# [13] = Prodrug activation in DMF at 10 uM incubated for 720 mins in presence of 10 mM GSH by fluorescence spectroscopic analysis; settings: 12 h
# [14] = Prodrug activation in human HeLa cells assessed as increase in fluorescence at 10 uM after 8 hrs by flow cytometric analysis; format: cell-based; outline: as §1
# HeLa [15] = test: Induction of ROS generation in human HeLa cells at 10 uM incubated for 12 hrs irradiated with 20 mW cm^-2 light in presence of vitamin C by DCFH-DA staining based confocal laser scanning microscopic method; format: functional, cell-based; outline: as §2
# A549 [16] = test: Induction of ROS generation in human A549 cells at 10 uM incubated for 12 hrs irradiated with 20 mW cm^-2 light in presence of GSH by DCFH-DA staining based confocal laser scanning microscopic method; format: functional, cell-based; outline: as §2
# Primary lung fibroblast = test: Induction of ROS generation in human HELF cells at 10 uM incubated for 12 hrs irradiated with 20 mW cm^-2 light in presence of vitamin C by DCFH-DA staining based confocal laser scanning microscopic method; format: functional, cell-based; outline: as §2
# [17] = Drug localization in lysosome of human A549 cells assessed as GSH mediated cleavage at 10 uM after 12 hrs by Lyso-Tracker Red dye based confocal laser scanning microscopic method; format: ADME, subcellular; settings: a549, 12 h
# Outline: (§4)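 Cells were seeded in confocal dishes overnight, then given compound at 10 μM for 12 h. Staining was DAPI for 20 min, or Lyso-Tracker Red or Mito-Tracker Green for 60 min, followed by 5 PBS washes. Images were taken by confocal microscopy with excitation/detection of 405/425-475 nm (DAPI), 543/550-620 nm (Lyso) and 488/510-570 nm (Mito). Colocalization was judged from line intensity profiles.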
# [18] = Drug localization in nucleus of human A549 cells assessed as GSH mediated cleavage at 10 uM after 12 hrs by DAPI dye based confocal laser scanning microscopic method; format: ADME, subcellular; settings: a549, 12 h; outline: as §4
# [19] = Prodrug activation in DMF assessed as pseudo-first-order kinetics at 10 uM incubated for 720 mins in presence of 10 mM GSH by fluorescence spectroscopic analysis; settings: 12 h
# [20] = Drug localization in mitochondria of human A549 cells assessed as GSH mediated cleavage at 10 uM after 12 hrs by Mito-Tracker Green dye based confocal laser scanning microscopic method; format: ADME; settings: a549, 12 h; outline: as §4
SMILES,Drug metabolism [1],Activity (A549 [2]),Activity (H22 [5]),Drug metabolism [6],Activity (H22 [7]),Drug metabolism [8],Drug metabolism [9],Drug metabolism [10],Drug metabolism [14],Activity (HeLa [15]),Activity (A549 [16]),Activity (Primary lung fibroblast),also measured
COCCOCCOCCOc1ccc(/C=C/C2=[N+]3C(=C(c4ccc(OCc5cn(CCCCCCn6cc(COc7ccc(C8=C9C(C)=CC(/C=C/c%10ccc(N(C)C)cc%10)=[N+]9[B-](F)(F)n9c(/C=C/c%10ccc(N(C)C)cc%10)cc(C)c98)cc7)nn6)nn5)cc4)c4c(C)c(I)c(/C=C/c5ccc(OCCOCCOCCOC)cc5)n4[B-]3(F)F)C(C)=C2I)cc1,Metabolite_Notdetected,inactive,Active,Metabolite_Notdetected,inactive,Metabolite_Notdetected,Metabolite_Notdetected,Metabolite not detected,Metabolite_Notdetected,inactive,inactive,inactive,Drug uptake [3]: Active; Drug metabolism [4]: Metabolite_Notdetected; Activity (HeLa [11]): inactive; Activity (H22 [12]): inactive; Drug metabolism [13]: Metabolite_Notdetected
COCCOCCOCCOc1ccc(/C=C/C2=[N+]3C(=C(c4ccc(OCc5cn(CCSSCCn6cc(COc7ccc(C8=C9C(C)=CC(/C=C/c%10ccc(N(C)C)cc%10)=[N+]9[B-](F)(F)n9c(/C=C/c%10ccc(N(C)C)cc%10)cc(C)c98)cc7)nn6)nn5)cc4)c4c(C)c(I)c(/C=C/c5ccc(OCCOCCOCCOC)cc5)n4[B-]3(F)F)C(C)=C2I)cc1,Metabolite_Detected,inactive,Active,Metabolite_Notdetected,inactive,Metabolite_Detected,Metabolite_Notdetected,Metabolite detected,Metabolite_Detected,inactive,Active,inactive,"Drug uptake [17]: Active; Drug uptake [18]: Not Active; IC50 (HeLa [11]; light or radiation study): 670 nM; K [19]: 5.8 10^-3/min; IC50 (H22 [12]; H22, light or radiation study): 480 nM; Drug uptake [20]: Active"
